T cruzi repl: inhibitors of intracellular T. cruzi growth, primary screen, luminescence, NIH3T3 host cells; T. cruzi beta-gal in NIH3T3, 90 h; AID 1885, 2009; 300,000 tested, 1.4% active; inhibition, % (test concentration not listed);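 active means mean inhibition across valid replicates above about 55%, limit read from the data; inconclusive means mean below that limit but half or more replicates reach it; inactive means mean below it, under half of replicates reach it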;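 further: signal also drops with host cell toxicity which is not excluded here; 0% = plate median of DMSO wells and 100% = zero luminescence signal; higher percent means less beta-gal luminescence so fewer parasites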
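Test system: β-gal T. cruzi (Tulahuen C4) inside NIH/3T3 cells / Quantity: 5,000 cells/well / Measured by: luminescence from GalScreen with 0.05% NP40, read after 60 min / Medium: DMEM plus 2% FBS / Measure: parasite load inhibition, % / Reagent: Tulahuen C4 trypomastigotes, 5000/well / Schedule: co-culture of at least 90 h after 3 h attachment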
CSC inhib: cancer stem cell viability inhibitors, primary screen, luminescence; 300,000 tested, 1.1% active; cancer stem cell-like cells viability; inhibition, % at 7.5 µM; in the data active means inhibition above about 75%; inconclusive means no clear call, values can overlap the other calls; tested in HMLE shEcad cells
Beta cell apopt: inhibitors of cytokine-induced beta cell apoptosis, primary screen, luminescence; 300,000 tested, 0.8% active; INS-1E cytokine-induced death, ATP luminescence, 48 h; percent of positive-control rescue, neutral wells zero; AID 435005, 2010; protection from apoptosis, % (concentration not given with the values);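 active means Every replicate reaches about 75%, or at least half do and their mean reaches it too, limit read from the data; inconclusive means At least half of replicates reach the limit but their mean does not; inactive means Under half of replicates reach the limit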;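 further: 0% = cytokine-treated negative control wells and 100% = positive control rescue; higher means more ATP so stronger rescue from cytokine killing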
SKKanGAS inh: S. pyogenes SKKanGAS growth inhibitors in kanamycin, primary screen, streptokinase expression inhibitor project, SKKanGAS strain, BacTiter-Glo luminescence. 300,000 tested, 1.3% active. inhibition, % at 7.5 µM. 6 h;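 active means mean replicate score, as percent of positive control median, at least 50; inconclusive means mean below 50 but one replicate at or above 50; inactive means mean and every replicate below 50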;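 further: strain carries kanamycin resistance gene driven by streptokinase promoter and grows in 40 µg/ml kanamycin; loss of luminescence reflects streptokinase promoter inhibition or plain growth inhibition; 0% = median of DMSO wells and 100% = positive control at its reference dose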
Calb FLC: C. albicans growth inhibition with fluconazole, primary screen, CaCi-2 strain, Alamar Blue fluorescence; C. albicans CaCi-2 + fluconazole, 48 h; growth inhibition, % (test concentration not listed); 300,000 tested, 0.57% active; AID 1979, 2009;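 active means growth inhibition above about 58% in most replicates, limit read from the data, passing the limit was not always enough; inconclusive means exactly half the replicates above a set limit; inactive means most replicates below a set limit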;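 further: all wells also contain fluconazole at 8 µg/ml as a sub-toxic cotreatment; 0% = median of DMSO wells and 100% = median of geldanamycin control wells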
Mdm2 MdmX PPI: inhibitors of human Mdm2-MdmX association, primary screen, cell-based, luminescence, split luciferase, SaOS-2, uHTS; inhibition, % at 8 µM; Protein Mdm4 (Homo sapiens) + E3 ubiquitin-protein ligase Mdm2 (Homo sapiens), …; SaOS-2 split-luciferase Mdm2/MdmX complementation; 330,000 tested, 3% active; AID 485346, 2010;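 active means inhibition of at least 50% at 8 µM in the primary screen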
Target sequence (O15151 whole entry, looked up): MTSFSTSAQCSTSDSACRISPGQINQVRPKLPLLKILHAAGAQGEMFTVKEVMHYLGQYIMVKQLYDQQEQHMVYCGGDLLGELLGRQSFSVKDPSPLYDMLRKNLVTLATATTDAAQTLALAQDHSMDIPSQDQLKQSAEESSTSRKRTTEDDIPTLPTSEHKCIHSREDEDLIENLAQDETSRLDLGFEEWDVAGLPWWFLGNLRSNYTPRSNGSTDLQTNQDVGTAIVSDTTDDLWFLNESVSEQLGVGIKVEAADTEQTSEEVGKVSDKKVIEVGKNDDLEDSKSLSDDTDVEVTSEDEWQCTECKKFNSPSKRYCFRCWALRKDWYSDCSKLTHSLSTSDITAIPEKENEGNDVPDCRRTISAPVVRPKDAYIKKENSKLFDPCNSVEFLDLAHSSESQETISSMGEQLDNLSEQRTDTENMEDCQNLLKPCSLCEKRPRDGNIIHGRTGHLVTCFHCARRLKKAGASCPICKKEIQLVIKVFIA
Target sequence (Q00987 whole entry, looked up): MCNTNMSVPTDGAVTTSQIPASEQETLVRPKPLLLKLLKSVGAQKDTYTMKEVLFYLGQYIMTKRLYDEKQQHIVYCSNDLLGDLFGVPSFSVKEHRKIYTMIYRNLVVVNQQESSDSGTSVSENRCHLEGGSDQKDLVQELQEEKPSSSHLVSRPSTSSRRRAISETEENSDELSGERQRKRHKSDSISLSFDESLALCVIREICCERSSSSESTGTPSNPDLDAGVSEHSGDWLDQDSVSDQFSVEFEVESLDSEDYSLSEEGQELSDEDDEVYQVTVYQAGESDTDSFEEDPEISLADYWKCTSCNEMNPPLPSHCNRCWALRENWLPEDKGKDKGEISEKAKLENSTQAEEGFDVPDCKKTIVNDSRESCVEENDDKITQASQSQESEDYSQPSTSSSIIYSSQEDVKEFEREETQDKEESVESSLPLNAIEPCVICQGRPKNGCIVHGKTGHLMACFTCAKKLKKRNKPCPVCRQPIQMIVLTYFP
Starred values were filed as active, the others as inactive. This is a sample that favours compounds with a hit; in the whole collection about 5.7% have one here.

For O=C(CN1CCc2ccccc2C1)Nc1ccccc1N1CCCCCC1 the results were T cruzi repl 35, CSC inhib 0, SKKanGAS inh 86*, Calb FLC -14 and Mdm2 MdmX PPI -23.
CC(C)(C)NC(=O)C(c1ccncc1)N(Cc1ccc(F)cc1)C(=O)c1ccc(-c2ccccc2)[nH]1 (stereo unspecified) was read as T cruzi repl 59*, CSC inhib 8, Beta cell apopt 9, SKKanGAS inh 13, Calb FLC -21 and Mdm2 MdmX PPI 26.
`COc1ccccc1CCNC(=O)C1CCC(=O)N(Cc2ccccc2OC)C1` (stereo unspecified) gave T cruzi repl 8, CSC inhib -2, Beta cell apopt 38, SKKanGAS inh 8, Calb FLC -1 and Mdm2 MdmX PPI 6.
For O=C(N=C1SC2CS(=O)(=O)CC2N1Cc1ccccc1Cl)C1CCCO1 (stereo unspecified) the results were T cruzi repl -10, CSC inhib -5, Beta cell apopt -3, SKKanGAS inh 1, Calb FLC -8 and Mdm2 MdmX PPI 1.
`Cc1cccc(NC(=O)CSCC(=O)N(C)CCOc2ccc(Cl)cc2)c1` gave T cruzi repl 13, CSC inhib -7, SKKanGAS inh -2, Calb FLC 15 and Mdm2 MdmX PPI 3.
`Cc1cc(C)c2c(=O)n(CC(=O)N3CCC(N4CCCCC4)CC3)sc2n1` gave T cruzi repl -9, CSC inhib -7, Beta cell apopt -2, SKKanGAS inh 1, Calb FLC -2 and Mdm2 MdmX PPI -9.
Screening COc1ccc(NC2=NC(=S)N(c3ccccc3C)C23CCCCC3)cc1 returned T cruzi repl -1, CSC inhib -20, Beta cell apopt 3, SKKanGAS inh -1, Calb FLC 4 and Mdm2 MdmX PPI 10.
Screening CN(CC(=O)Nc1cccc(F)c1)C(=O)c1ccc(NC2CC2)c([N+](=O)[O-])c1 returned T cruzi repl -6, CSC inhib -1, SKKanGAS inh -10, Calb FLC 2 and Mdm2 MdmX PPI 16.
Cc1ccc(NC(=O)NNC(=O)c2cc3ccccc3cc2O)cc1C was read as T cruzi repl 2, CSC inhib -7, Beta cell apopt 4, SKKanGAS inh 3, Calb FLC 81* and Mdm2 MdmX PPI 23.
For COc1ccc(C(=O)c2c(C)c3ccccc3n2CC(O)CNC(C)C)cc1 (stereo unspecified) the results were T cruzi repl 42, CSC inhib -8, Beta cell apopt 102*, SKKanGAS inh -12, Calb FLC -20 and Mdm2 MdmX PPI 43.
C=CCNC(=O)c1onc(CSc2ccc(F)c(F)c2)c1C(=O)NCC=C was read as T cruzi repl -11, CSC inhib -27, SKKanGAS inh 0, Calb FLC 2 and Mdm2 MdmX PPI 9.
For Cc1cccc(C)c1NC(=O)CN1C(=O)S/C(=C\c2cccn2-c2cccc(C(=O)O)c2)C1=O the results were T cruzi repl -1, CSC inhib 2, Beta cell apopt -2, SKKanGAS inh 13, Calb FLC 0 and Mdm2 MdmX PPI 18.
Screening COc1ccccc1C(=O)Nc1ccnn1C1CCN(Cc2ccccc2OCCO)CC1 returned T cruzi repl -15, CSC inhib -7, SKKanGAS inh 25, Calb FLC -6 and Mdm2 MdmX PPI 12.
`O=C(N/N=C/c1cc([N+](=O)[O-])cc(Br)c1O)C12CC3CCC(CC(C3)C1)C2` gave T cruzi repl -18, CSC inhib 45, Beta cell apopt -2, SKKanGAS inh 51*, Calb FLC 24 and Mdm2 MdmX PPI 36.
Fc1ccc(NC(=S)N2CCCC2)cc1Cl was read as T cruzi repl 2, CSC inhib -1, Beta cell apopt -1, SKKanGAS inh -5, Calb FLC -10 and Mdm2 MdmX PPI -8.
COc1cc(Br)c(CC(=O)NC2CC2)cc1OC was read as T cruzi repl -9, CSC inhib -10, Beta cell apopt -4, SKKanGAS inh -3, Calb FLC -4 and Mdm2 MdmX PPI -26.
`O=C(c1nc2ccc(Cl)cn2c1CN1CCC(CO)CC1)N1CCc2ccccc2C1` gave T cruzi repl 3, CSC inhib -13, SKKanGAS inh 52*, Calb FLC -4 and Mdm2 MdmX PPI -22.
For CCC(=O)NC(c1ccc(C)cc1)c1cc([N+](=O)[O-])c2cccnc2c1O (stereo unspecified) the results were T cruzi repl 63*, CSC inhib 100*, Beta cell apopt 83*, SKKanGAS inh 87* and Calb FLC 110*.
`Nc1ccccc1SC/C=C/CSc1ccccc1N` gave T cruzi repl 8, CSC inhib 55, Beta cell apopt 0, SKKanGAS inh -2, Calb FLC -1 and Mdm2 MdmX PPI 19.
Cn1c(C(=O)NCCCN2CCN(c3ccccc3F)CC2)cc2c(=O)[nH]c3ccccc3c21 was read as T cruzi repl 14, CSC inhib 2, Beta cell apopt 3, SKKanGAS inh 0, Calb FLC -31 and Mdm2 MdmX PPI 37.
Screening O=C(Nc1ccc(Cl)c(Cl)c1)Nc1ccccc1NS(=O)(=O)c1cccs1 returned T cruzi repl -20, CSC inhib 99*, Beta cell apopt 31, SKKanGAS inh 24, Calb FLC 31 and Mdm2 MdmX PPI 27.
`Cc1ccc2nc(Cl)c3cc(C(=O)N(CCN(C)C)Cc4ccco4)sc3c2c1` gave T cruzi repl 56*, CSC inhib 93*, Beta cell apopt -1, SKKanGAS inh 2, Calb FLC 11 and Mdm2 MdmX PPI 40.
COc1ccc(Nc2nc(NCC3CCCO3)c3ccccc3n2)c(OC)c1 (stereo unspecified) was read as T cruzi repl 68*, CSC inhib -14, Beta cell apopt 19, SKKanGAS inh -9, Calb FLC 36 and Mdm2 MdmX PPI 30.
For CC(=O)c1ccc(S(=O)(=O)N(C)CCCC(=O)N(C)Cc2c(F)cccc2Cl)cc1 the results were T cruzi repl -1, CSC inhib -8, Beta cell apopt -2, SKKanGAS inh 1, Calb FLC -2 and Mdm2 MdmX PPI -11.

Source: PubChem BioAssay
